# According to ChEMBL document CHEMBL5058577, “EUbOPEN Chemogenomics Library 2 (Multiplex)” (2022):
# Tested on: HEK-293T
# Experiment: Multiplex assay against HEK293T
# Type: toxicity, cell-based
# Settings: human
# Method in brief: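 Hoechst33342, BioTracker Green Microtubule Cytoskeleton Dye, MitoTracker Red and Annexin V Alexa Fluor 680 were added to live cells at seeding, and imaging on a CQ1 microscope at 37°C and 5% CO2 followed compound addition. Gating by CellPathfinder machine learning separated cells into Hoechst high-intensity objects or normal cells, then normal cells into healthy, pyknosed or fragmented nuclei, then pyknosed cells into mitotic or apoptotic. Per cents of healthy-nucleus cells are reported for the tubulin, mitochondrial-mass and membrane-permeability phenotypes.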
# [1] = 12 h, 1 µM, compound concentration 1 uM, replicate 1
# [2] = 12 h, 1 µM, compound concentration 1 uM, replicate 2
# [3] = 12 h, 10 µM, compound concentration 10 uM, replicate 1
# [4] = 12 h, 10 µM, compound concentration 10 uM, replicate 2
# [5] = 24 h, 1 µM, compound concentration 1 uM, replicate 1
# [6] = 24 h, 1 µM, compound concentration 1 uM, replicate 2
# [7] = 24 h, 10 µM, compound concentration 10 uM, replicate 1
# [8] = 24 h, 10 µM, compound concentration 10 uM, replicate 2
# [9] = 48 h, 1 µM, compound concentration 1 uM, replicate 1
# [10] = 48 h, 1 µM, compound concentration 1 uM, replicate 2
# [11] = 48 h, 10 µM, compound concentration 10 uM, replicate 1
# [12] = 48 h, 10 µM, compound concentration 10 uM, replicate 2
smiles,measurement,setting,value
O=c1ccc2ccc(OCCCCN3CCN(c4cccc5sccc45)CC3)cc2[nH]1 [BREXPIPRAZOLE],Population Apoptotic (%),[1],44%
same,Population Fragmented Nuclei (%),[1],6%
same,Population Healthy Nuclei (%),[1],77%
same,Population Hoechst High Intensity Objects (%),[1],6%
same,Population Membrane Permeable-Phenotype (%),[1],0%
same,Population Mitochondria Different-Phenotype (%),[1],67%
same,Population Mitotic Cells (%),[1],55%
same,Population Normal (%),[1],93%
same,Population Pyknosed Nuclei (%),[1],15%
same,Population Tubulin-Different-Phenotype (%),[1],51%
same,Total Cell Count,[1],392
same,Population Apoptotic (%),[2],42%
same,Population Fragmented Nuclei (%),[2],5%
same,Population Healthy Nuclei (%),[2],80%
same,Population Mitochondria Different-Phenotype (%),[2],69%
same,Population Mitotic Cells (%),[2],57%
same,Population Pyknosed Nuclei (%),[2],14%
same,Population Tubulin-Different-Phenotype (%),[2],47%
same,Total Cell Count,[2],354
same,Population Apoptotic (%),[3],82%
same,Population Fragmented Nuclei (%),[3],17%
same,Population Healthy Nuclei (%),[3],43%
same,Population Hoechst High Intensity Objects (%),[3],66%
same,Population Membrane Permeable-Phenotype (%),[3],0%
same,Population Mitochondria Different-Phenotype (%),[3],97%
same,Population Mitotic Cells (%),[3],17%
same,Population Normal (%),[3],33%
same,Population Pyknosed Nuclei (%),[3],38%
same,Population Tubulin-Different-Phenotype (%),[3],81%
same,Total Cell Count,[3],299
same,Population Apoptotic (%),[4],85%
same,Population Fragmented Nuclei (%),[4],10%
same,Population Healthy Nuclei (%),[4],66%
same,Population Hoechst High Intensity Objects (%),[4],41%
same,Population Mitochondria Different-Phenotype (%),[4],100%
same,Population Mitotic Cells (%),[4],14%
same,Population Normal (%),[4],59%
same,Population Pyknosed Nuclei (%),[4],23%
same,Population Tubulin-Different-Phenotype (%),[4],62%
same,Total Cell Count,[4],200
same,Population Apoptotic (%),[5],41%
same,Population Fragmented Nuclei (%),[5],10%
same,Population Healthy Nuclei (%),[5],73%
same,Population Hoechst High Intensity Objects (%),[5],8%
same,Population Membrane Permeable-Phenotype (%),[5],0%
same,Population Mitochondria Different-Phenotype (%),[5],51%
same,Population Mitotic Cells (%),[5],58%
same,Population Normal (%),[5],91%
same,Population Pyknosed Nuclei (%),[5],16%
same,Population Tubulin-Different-Phenotype (%),[5],36%
same,Total Cell Count,[5],501
same,Population Apoptotic (%),[6],42%
same,Population Fragmented Nuclei (%),[6],4%
same,Population Healthy Nuclei (%),[6],87%
same,Population Hoechst High Intensity Objects (%),[6],2%
same,Population Mitochondria Different-Phenotype (%),[6],52%
same,Population Mitotic Cells (%),[6],57%
same,Population Normal (%),[6],97%
same,Population Pyknosed Nuclei (%),[6],7%
same,Population Tubulin-Different-Phenotype (%),[6],35%
same,Total Cell Count,[6],449
same,Population Apoptotic (%),[7],91%
same,Population Fragmented Nuclei (%),[7],12%
same,Population Healthy Nuclei (%),[7],37%
same,Population Hoechst High Intensity Objects (%),[7],68%
same,Population Membrane Permeable-Phenotype (%),[7],0%
same,Population Mitochondria Different-Phenotype (%),[7],100%
same,Population Mitotic Cells (%),[7],8%
same,Population Normal (%),[7],31%
same,Population Pyknosed Nuclei (%),[7],50%
same,Population Tubulin-Different-Phenotype (%),[7],66%
same,Total Cell Count,[7],284
same,Population Apoptotic (%),[8],89%
same,Population Fragmented Nuclei (%),[8],10%
same,Population Healthy Nuclei (%),[8],59%
same,Population Hoechst High Intensity Objects (%),[8],46%
same,Population Mitochondria Different-Phenotype (%),[8],98%
same,Population Mitotic Cells (%),[8],10%
same,Population Normal (%),[8],53%
same,Population Pyknosed Nuclei (%),[8],30%
same,Population Tubulin-Different-Phenotype (%),[8],57%
same,Total Cell Count,[8],180
same,Population Apoptotic (%),[9],49%
same,Population Fragmented Nuclei (%),[9],9%
same,Population Healthy Nuclei (%),[9],80%
same,Population Hoechst High Intensity Objects (%),[9],5%
same,Population Membrane Permeable-Phenotype (%),[9],0%
same,Population Mitochondria Different-Phenotype (%),[9],47%
same,Population Mitotic Cells (%),[9],50%
same,Population Normal (%),[9],94%
same,Population Pyknosed Nuclei (%),[9],10%
same,Population Tubulin-Different-Phenotype (%),[9],28%
same,Total Cell Count,[9],679
same,Population Apoptotic (%),[10],48%
same,Population Fragmented Nuclei (%),[10],12%
same,Population Healthy Nuclei (%),[10],79%
same,Population Hoechst High Intensity Objects (%),[10],3%
same,Population Membrane Permeable-Phenotype (%),[10],1%
same,Population Mitochondria Different-Phenotype (%),[10],36%
same,Population Mitotic Cells (%),[10],51%
same,Population Normal (%),[10],96%
same,Population Pyknosed Nuclei (%),[10],7%
same,Population Tubulin-Different-Phenotype (%),[10],26%
same,Total Cell Count,[10],644
same,Population Apoptotic (%),[11],93%
same,Population Fragmented Nuclei (%),[11],19%
same,Population Healthy Nuclei (%),[11],30%
same,Population Hoechst High Intensity Objects (%),[11],67%
same,Population Membrane Permeable-Phenotype (%),[11],0%
same,Population Mitochondria Different-Phenotype (%),[11],96%
same,Population Mitotic Cells (%),[11],6%
same,Population Normal (%),[11],32%
same,Population Pyknosed Nuclei (%),[11],50%
same,Population Tubulin-Different-Phenotype (%),[11],51%
same,Total Cell Count,[11],269
same,Population Apoptotic (%),[12],89%
same,Population Fragmented Nuclei (%),[12],14%
same,Population Healthy Nuclei (%),[12],50%
same,Population Hoechst High Intensity Objects (%),[12],52%
same,Population Mitochondria Different-Phenotype (%),[12],97%
same,Population Mitotic Cells (%),[12],10%
same,Population Normal (%),[12],47%
same,Population Pyknosed Nuclei (%),[12],34%
same,Population Tubulin-Different-Phenotype (%),[12],82%
same,Total Cell Count,[12],170
